# Data as given in ChEMBL document CHEMBL2390924, “Further studies on bis-charged tetraazacyclophanes as potent inhibitors of small conductance Ca(2+)-activated K+ channels” (Eur J Med Chem, 2013).
# What was measured:
# [1] = molecular target: Small conductance calcium-activated potassium channel protein 3 (Rattus norvegicus) (UniProt P70605); assay: Inhibition of KCa2.3 in Sprague-Dawley rat superior cervical ganglion neurons assessed as inhibition of afterhyperpolarization by electrophysiological assay relative to UCL1848
# How it was run: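 AHP recorded from rat sympathetic ganglion neurons. The equi-effective molar ratio is the test-compound concentration giving 50% AHP inhibition divided by the UCL 1848 concentration giving 50% inhibition, both measured in the same experiment. Each compound was tested on 3–5 neurons.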
# Target sequence in this assay (P70605 whole entry): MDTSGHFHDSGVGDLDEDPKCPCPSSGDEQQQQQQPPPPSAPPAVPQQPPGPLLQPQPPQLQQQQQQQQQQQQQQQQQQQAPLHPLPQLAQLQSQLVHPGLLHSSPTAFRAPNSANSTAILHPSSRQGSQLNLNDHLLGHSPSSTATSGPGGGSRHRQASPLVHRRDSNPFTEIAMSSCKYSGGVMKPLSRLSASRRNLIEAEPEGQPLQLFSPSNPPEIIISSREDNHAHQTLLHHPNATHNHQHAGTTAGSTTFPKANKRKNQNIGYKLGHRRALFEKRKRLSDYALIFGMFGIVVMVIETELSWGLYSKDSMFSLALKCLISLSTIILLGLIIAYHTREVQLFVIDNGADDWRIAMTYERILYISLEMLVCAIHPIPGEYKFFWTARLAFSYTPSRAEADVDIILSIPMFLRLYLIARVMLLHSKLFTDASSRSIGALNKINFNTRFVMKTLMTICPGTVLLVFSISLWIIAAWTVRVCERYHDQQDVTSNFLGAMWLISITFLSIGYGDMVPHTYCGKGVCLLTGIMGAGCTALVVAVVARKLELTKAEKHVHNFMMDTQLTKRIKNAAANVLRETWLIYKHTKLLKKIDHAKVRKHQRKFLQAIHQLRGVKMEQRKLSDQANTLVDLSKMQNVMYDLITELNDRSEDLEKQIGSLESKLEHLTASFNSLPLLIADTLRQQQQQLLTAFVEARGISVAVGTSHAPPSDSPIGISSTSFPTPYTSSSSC
# [2] = molecular target: Small conductance calcium-activated potassium channel protein 3 (Rattus norvegicus, UniProt P70605); assay: Inhibition of KCa2.3 in Sprague-Dawley rat superior cervical ganglion neurons assessed as inhibition of afterhyperpolarization by electrophysiological assay
# Small conductance calcium-activated potassium channel protein 3, sequence (P70605 whole entry): as above
# How it was run: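 Afterhyperpolarization (AHP) recorded from rat sympathetic ganglion neurons. The reported value is the concentration giving a 50% reduction in AHP amplitude.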
# [3] = molecular target: Small conductance calcium-activated potassium channel protein 3 (Rattus norvegicus) (UniProt P70605); assay: Inhibition of KCa2.3 in Sprague-Dawley rat superior cervical ganglion neurons assessed as inhibition of afterhyperpolarization by electrophysiological assay relative to dequalinium
# How it was run: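 AHP recorded from rat sympathetic ganglion neurons. The equi-effective molar ratio is the concentration giving 50% AHP inhibition relative to that of dequalinium, used as the comparator instead of UCL 1848.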
# Target sequence in this assay (P70605 whole entry): as above
# [4] = molecular target: Small conductance calcium-activated potassium channel protein 3 (Rattus norvegicus) (UniProt P70605); assay: Inhibition of KCa2.3 in rat superior cervical ganglion neurons
# Target sequence in this assay (P70605 whole entry, looked up): as the sequence (P70605 whole entry) above
Structure (SMILES),EMR [1],IC50 [2] [nM],EMR [3],IC50 [4] [nM]
c1ccc2c(c1)c1cc[n+]2CCSCC[n+]2ccc(c3ccccc32)NCCSCCN1,12,42,,
FC(F)(F)Oc1ccc2c(c1)c1cc[n+]2Cc2cccc(c2)C[n+]2ccc(c3cc(OC(F)(F)F)ccc32)NCc2ccc(cc2)CN1,5.9,15,,
COc1ccc2c(c1)c1cc[n+]2CCCCC[n+]2ccc(c3cc(OC)ccc32)NCCCCCN1,3.1,6.8,,
COc1c2cccc1CNc1cc[n+](c3ccccc13)CCCCC[n+]1ccc(c3ccccc31)NC2,38,97,,
Fc1ccc2c(c1)c1cc[n+]2Cc2cccc(c2)C[n+]2ccc(c3cc(F)ccc32)NCc2ccc(cc2)CN1,6.9,17,,
C1=C\C[n+]2ccc(c3ccccc32)NCCCCCNc2cc[n+](c3ccccc23)C/1,19,42,,
c1cc2cc(c1)C[n+]1ccc(c3ccccc31)NCc1ccc(cc1)CNc1cc[n+](c3ccccc13)C2,1.44,4.1,,
Clc1cc(Cl)c2c3cc[n+](c2c1)CCCCC[n+]1ccc(c2c(Cl)cc(Cl)cc21)NCCCCCN3,8.6,21,,
CC1CCNc2cc[n+](c3ccccc23)CCCCC[n+]2ccc(c3ccccc32)NCC1,2.6,5.9,,
c1ccc2c(c1)c1cc[n+]2CCSCC[n+]2ccc(c3ccccc32)NCCCCCN1,1.2,4.1,,
Clc1ccc2c(c1)c1cc[n+]2Cc2cccc(c2)C[n+]2ccc(c3cc(Cl)ccc32)NCc2ccc(cc2)CN1,8,21,,
C1=C\CNc2cc[n+](c3ccccc23)CCCCC[n+]2ccc(c3ccccc32)NC/1,6.1,13,,
Oc1ccc2c(c1)c1cc[n+]2CCCCC[n+]2ccc(c3cc(O)ccc32)NCCCCCN1,1.8,3.9,,
O=C1CCNc2cc[n+](c3ccccc23)CCCCC[n+]2ccc(c3ccccc32)NCC1,3.6,12,,
c1ccc(CN2CCCCCN(Cc3ccccc3)c3cc[n+](c4ccccc34)CCCCC[n+]3ccc2c2ccccc23)cc1,25,123,,
C1#CCNc2cc[n+](c3ccccc23)CCCCC[n+]2ccc(c3ccccc32)NC1,5.6,14,,
FC(F)(F)c1ccc2c(c1)c1cc[n+]2CCCCC[n+]2ccc(c3cc(C(F)(F)F)ccc32)NCCCCCN1,1.1,4,,
c1cc2cc(c1)CNc1cc[n+](c3ccccc13)CCCCC[n+]1ccc(c3ccccc31)NC2 [listing 1 of 3 here],12,,,
CC1CCNc2cc[n+](c3ccccc23)CCC(C)CC[n+]2ccc(c3ccccc32)NCC1 (configuration not stated),2.3,5.2,,
c1ccc2c(c1)c1cc[n+]2CCSCC[n+]2ccc(c3ccccc32)NCCOCCN1,11,37,,

Structure (SMILES),EMR [1],IC50 [2] [nM],EMR [3],IC50 [4] [nM]
c1ccc2c(c1)c1cc[n+]2CCCCC[n+]2ccc(c3ccccc32)NCC2CCC(CC2)CN1,54,114,,
c1ccc2c(c1)c1cc[n+]2CCOCC[n+]2ccc(c3ccccc32)NCCOCCN1,5.1,17,,
c1cc2cc(c1)C[n+]1ccc(c3ccccc31)NCC1CCC(CC1)CNc1cc[n+](c3ccccc13)C2,0.81,1.7,,
c1ccc2c(c1)c1cc[n+]2CCCCC[n+]2ccc(c3ccccc32)NCCSCCN1,5.3,18,,
CN1CCCCCN(C)c2cc[n+](c3ccccc23)CCCCC[n+]2ccc1c1ccccc12,47,124,0.14,
COc1ccc2c(c1)c1cc[n+]2Cc2cccc(c2)C[n+]2ccc(c3cc(OC)ccc32)NCc2ccc(cc2)CN1,7.4,15,,
c1ccc2c(c1)c1cc[n+]2CCCCC[n+]2ccc(c3ccccc32)NCCOCCN1,5,17,,
c1ccc2c(c1)c1cc[n+]2CCCCC[n+]2ccc(c3ccccc32)NCc2ccc(cc2)CN1,,,,60
Cc1ccc2c(c1)c1cc[n+]2CCCCC[n+]2ccc(c3cc(C)ccc32)NCCCCCN1,2,3.8,,
COc1ccc2c3cc[n+](c2c1)CCCCC[n+]1ccc(c2ccc(OC)cc21)NCCCCCN3,1.1,3,,
Cc1ccc2c(c1)c1cc[n+]2Cc2cccc(c2)C[n+]2ccc(c3cc(C)ccc32)NCc2ccc(cc2)CN1,7.6,19,,
FC(F)(F)c1ccc2c3cc[n+](c2c1)Cc1cccc(c1)C[n+]1ccc(c2ccc(C(F)(F)F)cc21)NCc1ccc(cc1)CN3,31,76,,
Clc1ccc2c3cc[n+](c2c1)CCCCC[n+]1ccc(c2ccc(Cl)cc21)NCCCCCN3,0.53,2.6,,
Clc1cc(Cl)c2c3cc[n+](c2c1)Cc1cccc(c1)C[n+]1ccc(c2c(Cl)cc(Cl)cc21)NCc1ccc(cc1)CN3,10,24,,
FC(F)(F)c1ccc2c3cc[n+](c2c1)CCCCC[n+]1ccc(c2ccc(C(F)(F)F)cc21)NCCCCCN3,1.6,8.1,,
Clc1ccc2c3cc[n+](c2c1)Cc1cccc(c1)C[n+]1ccc(c2ccc(Cl)cc21)NCc1ccc(cc1)CN3,7.3,19,,
O=[N+]([O-])c1ccc2c(c1)c1cc[n+]2Cc2cccc(c2)C[n+]2ccc(c3cc([N+](=O)[O-])ccc32)NCc2ccc(cc2)CN1,2.6,5.1,,
FC1(F)CNc2cc[n+](c3ccccc23)CCCCC[n+]2ccc(c3ccccc32)NCC(F)(F)C1(F)F,13.5,33,,
COc1ccc2c3cc[n+](c2c1)Cc1cccc(c1)C[n+]1ccc(c2ccc(OC)cc21)NCc1ccc(cc1)CN3,4.1,9.8,,
c1ccc2c(c1)c1cc[n+]2CCC2(CC[n+]3ccc(c4ccccc43)NCCC3(CCN1)OCCO3)OCCO2,83,300,,

Structure (SMILES),EMR [1],IC50 [2] [nM],EMR [3],IC50 [4] [nM]
c1ccc2c(c1)c1cc[n+]2Cc2ccc(cc2)C[n+]2ccc(c3ccccc32)NCCCCCN1,1.8,4.4,,
Nc1ccc2c(c1)c1cc[n+]2Cc2cccc(c2)C[n+]2ccc(c3cc(N)ccc32)NCc2ccc(cc2)CN1,1.7,3.7,,
FC(F)(F)c1ccc2c(c1)c1cc[n+]2Cc2cccc(c2)C[n+]2ccc(c3cc(C(F)(F)F)ccc32)NCc2ccc(cc2)CN1,11,27,,
c1ccc2c(c1)c1cc[n+]2CCCCC[n+]2ccc(c3ccccc32)NCCCCCN1,,2.7,,
c1cc2cc(c1)CNc1cc[n+](c3ccccc13)CCCCC[n+]1ccc(c3ccccc31)NC2 [listing 2 of 3 here],,,,31
Oc1c2cccc1CNc1cc[n+](c3ccccc13)CCCCC[n+]1ccc(c3ccccc31)NC2,153,394,,
OC1CCNc2cc[n+](c3ccccc23)CCCCC[n+]2ccc(c3ccccc32)NCC1,0.91,3.2,,
c1ccc2c(c1)c1cc[n+]2CCCCC[n+]2ccc(c3ccccc32)SCCCCCS1,25,124,,
c1cc2cc(c1)CNc1cc[n+](c3ccccc13)CCCCC[n+]1ccc(c3ccccc31)NC2 [listing 3 of 3 here],,33,,
Clc1ccc2c(c1)c1cc[n+]2CCCCC[n+]2ccc(c3cc(Cl)ccc32)NCCCCCN1,1.1,3,,
Fc1ccc2c(c1)c1cc[n+]2CCCCC[n+]2ccc(c3cc(F)ccc32)NCCCCCN1,2.1,4.1,,
Oc1c2cc(I)cc1CNc1cc[n+](c3ccccc13)CCCCC[n+]1ccc(c3ccccc31)NC2,136,348,,
O=[N+]([O-])c1ccc2c(c1)c1cc[n+]2CCCCC[n+]2ccc(c3cc([N+](=O)[O-])ccc32)NCCCCCN1,2.1,4.1,,
c1ccc2c(c1)c1cc[n+]2CCOCC[n+]2ccc(c3ccccc32)NCCSCCN1,17,58,,
Nc1ccc2c(c1)c1cc[n+]2CCCCC[n+]2ccc(c3cc(N)ccc32)NCCCCCN1,1.04,2.3,,
c1ccc2c(c1)c1cc[n+]2CCCCC[n+]2ccc(c3ccccc32)NCCC2(CCN1)OCCO2,60,214,,
c1ccc2c(c1)c1cc[n+]2CCOCC[n+]2ccc(c3ccccc32)NCCCCCN1,1.4,4.8,,
CC1CC[n+]2ccc(c3ccccc32)NCCCCCNc2cc[n+](c3ccccc23)CC1,1.7,3.8,,
